# Published values of several laboratories.
# Compare with care: the assays were run in different laboratories.
# Target: Bone morphogenetic protein receptor type-2 (BMPR2, Homo sapiens, UniProt Q13873)
# Sequence (Q13873 27-1038, as in one of the studies): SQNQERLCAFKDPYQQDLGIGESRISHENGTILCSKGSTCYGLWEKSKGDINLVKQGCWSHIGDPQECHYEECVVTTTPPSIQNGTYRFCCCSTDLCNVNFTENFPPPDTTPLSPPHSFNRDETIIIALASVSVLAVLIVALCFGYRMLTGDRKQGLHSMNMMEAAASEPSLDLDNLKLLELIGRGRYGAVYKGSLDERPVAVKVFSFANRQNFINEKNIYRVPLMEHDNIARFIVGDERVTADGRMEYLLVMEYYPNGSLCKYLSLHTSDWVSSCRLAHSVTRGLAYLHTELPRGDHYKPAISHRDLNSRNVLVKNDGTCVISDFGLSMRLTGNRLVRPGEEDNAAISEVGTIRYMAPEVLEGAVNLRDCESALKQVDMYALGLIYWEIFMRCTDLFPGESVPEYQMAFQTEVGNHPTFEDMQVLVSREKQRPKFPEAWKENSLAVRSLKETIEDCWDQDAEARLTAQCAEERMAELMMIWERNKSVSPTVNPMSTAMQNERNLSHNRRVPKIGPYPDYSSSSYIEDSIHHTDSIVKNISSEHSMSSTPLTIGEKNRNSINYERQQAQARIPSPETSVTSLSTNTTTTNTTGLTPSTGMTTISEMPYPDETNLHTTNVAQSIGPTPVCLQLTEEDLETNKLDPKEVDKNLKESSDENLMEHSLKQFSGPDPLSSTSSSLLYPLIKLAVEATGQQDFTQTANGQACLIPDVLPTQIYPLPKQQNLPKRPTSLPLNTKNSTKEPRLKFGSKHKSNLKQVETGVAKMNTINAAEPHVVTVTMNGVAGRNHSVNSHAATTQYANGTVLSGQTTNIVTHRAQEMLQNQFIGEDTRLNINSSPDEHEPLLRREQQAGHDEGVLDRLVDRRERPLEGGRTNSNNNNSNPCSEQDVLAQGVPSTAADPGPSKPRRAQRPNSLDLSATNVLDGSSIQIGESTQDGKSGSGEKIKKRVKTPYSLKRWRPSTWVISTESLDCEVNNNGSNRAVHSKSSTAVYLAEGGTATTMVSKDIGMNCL
Structure (SMILES),effect on,method,tested at,remaining binding
CN(c1nccc(-c2cnn3ncccc23)n1)C1CC1,binding,,1 µM,100%
CCCCN(CCCC)C(=O)CN1C[C@@H](c2cc(OC)c3c(c2)OCO3)[C@H](C(=O)O)[C@H]1CC(C)(C)CCC,cell-free assay,competition with immobilised ligand,1 µM,86.7%
c1cnn2ncc(-c3ccnc(N4CCC45COC5)n3)c2c1,binding,,1 µM,68%
COc1ncc2cc3ccccc3nc2c1C#N,cell-free assay,competition with immobilised ligand,5 µM,100%
N#Cc1ccccc1CSc1nnc2c(n1)[nH]c1ccccc12,binding,competition with immobilised ligand,10 µM,90%
O=C(Nc1c[nH]nc1C(=O)NC1CCNCC1)c1cc(F)cc(F)c1,binding,competition with immobilised ligand,1 µM,100%
CS(=O)(=O)N1CCCC(NC(=O)[C@H](CCC2CCCCC2)NC(=O)c2ccc(CNC(=O)c3cnc4ccccn34)cc2)C1 (stereo partly drawn),cell-free assay,competition with immobilised ligand,0.1 µM,100%
CN(C)c1nccc(-c2cnc3ncccn23)n1,binding,,1 µM,67%
FC(F)(F)Oc1cccc(-c2cnc3ccc(-c4ccncc4)nn23)c1,cell-free assay,competition with immobilised ligand,5 µM,56%
C[C@@H]1CN(c2ccc3ncc(-c4ccc5[nH]nc(C6CC6)c5c4)n3n2)C[C@H](C)O1,binding,competition with immobilised ligand,0.5 µM,56%
O=C(c1ccc(Nc2nccc(-c3cc4ccccc4s3)n2)cc1)N1CCC(N2CCCC2)CC1,binding,competition with immobilised ligand,1 µM,67%
COc1cccc(CNC(=O)c2nc3scc(COCc4ccc(C(=O)O)cc4)c3c(=O)[nH]2)c1,cell-free assay,competition with immobilised ligand,1 µM,71.8%
C[C@@H]1CCN(c2nccc(-c3cnn4ncccc34)n2)C1,binding,,1 µM,90%
O=C(O)c1cc(-c2ccc(C3CCNCC3)cc2)c2ccc(-c3ccc(C(F)(F)F)cc3)cc2c1,cell-free assay,competition with immobilised ligand,1 µM,100%
F[C@@H]1CCN(c2nccc(-c3cnn4ncccc34)n2)C1,binding,,1 µM,100%
CCC(=N\O)/C(C)=C/c1ccc(F)cc1,cell-free assay,competition with immobilised ligand,1 µM,81%
COc1cnc(Nc2cccc(S(N)(=O)=O)c2)nc1N1CCN(c2ccccc2)CC1,binding,competition with immobilised ligand,1 µM,0.1%
O=C(NCCCN1CCOCC1)c1ccc(Nc2ncc(Cl)c(-c3ccc(Cl)s3)n2)cc1,binding,competition with immobilised ligand,1 µM,55%
NS(=O)(=O)c1cc(NC(=O)Cc2ccccc2)ccc1Oc1cccc(Cl)c1,cell-free assay,competition with immobilised ligand,1 µM,73%
Cc1cnn2ncc(-c3ccnc(N(C)C)n3)c2c1,binding,,1 µM,99%
c1cncc(-c2cccc(Nc3nccc(NC4CCCCC4)n3)c2)c1,binding,competition with immobilised ligand,10 µM,40%
N[C@@H]1CCN(c2nccc(-c3cnn4ncccc34)n2)C1,binding,,1 µM,100%
CCOC(=O)c1cc2cc(-c3cc(C(=O)NCc4ccc(C(=O)O)cc4)nn3C)ccc2[nH]1,cell-free assay,competition with immobilised ligand,0.1 µM,82%
O=C(c1ccc(Nc2ncc(Cl)c(-c3cc4ccccc4s3)n2)cc1)N1CCC(N2CCCC2)CC1,binding,competition with immobilised ligand,1 µM,29%
